Reference: ChEMBL document CHEMBL4028892, “Discovery of a 1-Methyl-3,4-dihydronaphthalene-Based Sphingosine-1-Phosphate (S1P) Receptor Agonist Ceralifimod (ONO-4641). A S1P1 and S1P5 Selective Agonist for the Treatment of Autoimmune Diseases” (J Med Chem, 2017)

Tests used:
[1] = target: T1, Sphingosine 1-phosphate receptor 1 (Homo sapiens, UniProt P21453); experiment: Agonist activity at human S1P1 receptor expressed in CHO-K1 cells assessed as increase in S1P-stimulated calcium influx preincubated for 5 mins followed by S1P stimulation measured every 3 secs by fluorescence method; assay type: functional, cell-based
Procedure, shortened: (§1)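 Fura2 Ca2+ assay in CHO-K1 cells stably expressing human S1P1 or S1P3. Cells were loaded with 5 μM Fura2-AM in Ham's F12 (10% FBS, 20 mM HEPES pH 7.4, 2.5 mM probenecid) for 60 min at 37 °C, then washed. After a 30 s baseline, compound was added (0.1 nM–30 μM final, DMSO), then 100 nM S1P 5 min later. Ratio read every 3 s (ex 340/380, em 500 nm). Increase ratio (%) = B/A×100 against the DMSO-well S1P peak; EC50 taken from the concentration series; mean of ≥2 data points.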

[2] = target: Sphingosine 1-phosphate receptor 3 (Homo sapiens, UniProt Q99500); experiment: Agonist activity at human S1P3 receptor expressed in CHO-K1 cells assessed as increase in S1P-stimulated calcium influx preincubated for 5 mins followed by S1P stimulation measured every 3 secs by fluorescence method; assay type: cell-based
Homo sapiens = organism: Homo sapiens; experiment: Selectivity ratio of EC50 for human S1P3 receptor to EC50 for human S1P1 receptor; procedure, shortened: as §1
Mus musculus [3] = experiment: Decrease in peripheral lymphocyte levels in po dosed BALB/c mouse at 4 hrs by automated hematology analyzer; assay type: functional
Procedure, shortened: (§2)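 Compound given orally to 6-week-old male BALB/c mice. At 4 or 24 h, blood was taken from the abdominal aorta under ether anaesthesia and lymphocytes counted on an automated haematology analyser. Counts expressed as % of the vehicle-group mean; ED50 is the dose lowering counts to 50%. One experiment, five mice.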

Mus musculus [4] = experiment: Decrease in peripheral lymphocyte levels in po dosed BALB/c mouse at 24 hrs by automated hematology analyzer; assay type: functional; procedure, shortened: as §2
[5] = target: T1, Sphingosine 1-phosphate receptor 1; experiment: Agonist activity at human S1P1 receptor expressed in CHO-K1 cells assessed as inhibition of forskolin-stimulated cAMP accumulation after 30 mins by ELISA; assay type: functional, cell-based
[6] = target: Sphingosine 1-phosphate receptor 5 (Homo sapiens, UniProt Q9H228); experiment: Agonist activity at human S1P5 receptor expressed in CHO-K1 cells assessed as inhibition of forskolin-stimulated cAMP accumulation after 30 mins by ELISA; assay type: functional, cell-based
[7] = Protein binding in cynomolgus monkey serum at 50 to 5000 ng/ml after 10 mins by ultracentrifugation method; assay type: ADME, cell-free, Macaca fascicularis; conditions: read-out: PB
Procedure, shortened: (§3)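 Serum protein binding measured at compound concentrations of 50, 500 and 5,000 ng/mL. Mean of four binding experiments.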

[8] = Protein binding in Lewis rat serum at 50 to 5000 ng/ml after 10 mins by ultracentrifugation method; assay type: ADME, cell-free; conditions: read-out: PB; procedure, shortened: as §3
[9] = Metabolic stability in mouse liver microsomes assessed as parent compound remaining after 2 hrs by radio-HPLC method; assay type: ADME, microsome; conditions: read-out: Stability
Procedure, shortened: (§4)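 Tritium-labelled compound incubated for 2 h in liver microsomes of each species. Read-out was % of unchanged form remaining; mean of two experiments.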

[10] = Metabolic stability in Sprague-Dawley rat liver microsomes assessed as parent compound remaining after 2 hrs by radio-HPLC method; assay type: ADME, microsome; conditions: read-out: Stability; procedure, shortened: as §4
[11] = Metabolic stability in cynomolgus monkey liver microsomes assessed as parent compound remaining after 2 hrs by radio-HPLC method; assay type: ADME, Macaca fascicularis, microsome; conditions: read-out: Stability; procedure, shortened: as §4
[12] = Metabolic stability in human liver microsomes assessed as parent compound remaining after 2 hrs by radio-HPLC method; assay type: ADME, microsome; conditions: read-out: Stability; procedure, shortened: as §4
[13] = Protein binding in mouse serum at 50 to 5000 ng/ml after 10 mins by ultracentrifugation method; assay type: ADME, cell-free; conditions: read-out: PB; procedure, shortened: as §3
[14] = Protein binding in Sprague-Dawley rat serum at 50 to 5000 ng/ml after 10 mins by ultracentrifugation method; assay type: ADME, cell-free; conditions: read-out: PB; procedure, shortened: as §3
[15] = Protein binding in human serum at 50 to 5000 ng/ml after 10 mins by ultracentrifugation method; assay type: ADME, cell-free; conditions: read-out: PB; procedure, shortened: as §3
[16] = target: S1P3 receptor (sphingosine 1-phosphate receptor 3) (Homo sapiens, UniProt Q99500); experiment: Agonist activity at human S1P3 receptor expressed in CHO-K1 cells assessed as increase in S1P-stimulated calcium influx at 30 uM preincubated for 5 mins followed by S1P stimulation measured every 3 secs by fluorescence method relative to control; assay type: cell-based; conditions: CHO-K1 cells expressing human S1P3 receptor, read-out: max activation; procedure, shortened: as §1
S1P3 receptor (sphingosine 1-phosphate receptor 3), sequence (Q99500 whole entry): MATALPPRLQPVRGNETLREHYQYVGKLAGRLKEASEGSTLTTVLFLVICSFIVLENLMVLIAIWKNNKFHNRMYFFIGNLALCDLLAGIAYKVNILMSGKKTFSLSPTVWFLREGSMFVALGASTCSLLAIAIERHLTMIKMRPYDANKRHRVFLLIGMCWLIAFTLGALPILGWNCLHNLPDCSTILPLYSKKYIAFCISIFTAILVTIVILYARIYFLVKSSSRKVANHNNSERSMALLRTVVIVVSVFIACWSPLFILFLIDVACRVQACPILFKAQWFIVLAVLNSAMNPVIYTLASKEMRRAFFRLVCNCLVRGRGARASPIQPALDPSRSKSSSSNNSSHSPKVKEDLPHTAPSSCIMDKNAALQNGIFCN

Sphingosine 1-phosphate receptor 3, sequence (Q99500 whole entry): as above
T1 sequence (P21453 whole entry): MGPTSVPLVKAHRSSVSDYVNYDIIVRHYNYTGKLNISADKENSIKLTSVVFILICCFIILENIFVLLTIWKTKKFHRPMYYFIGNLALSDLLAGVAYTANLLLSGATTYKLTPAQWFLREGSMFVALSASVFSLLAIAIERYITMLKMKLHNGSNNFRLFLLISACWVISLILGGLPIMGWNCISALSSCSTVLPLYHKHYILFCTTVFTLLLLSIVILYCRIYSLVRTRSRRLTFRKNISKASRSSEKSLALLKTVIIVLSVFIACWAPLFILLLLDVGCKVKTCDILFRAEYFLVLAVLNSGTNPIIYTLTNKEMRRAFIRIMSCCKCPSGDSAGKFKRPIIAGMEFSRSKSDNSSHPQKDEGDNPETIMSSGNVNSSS
Sphingosine 1-phosphate receptor 5, sequence (Q9H228 whole entry): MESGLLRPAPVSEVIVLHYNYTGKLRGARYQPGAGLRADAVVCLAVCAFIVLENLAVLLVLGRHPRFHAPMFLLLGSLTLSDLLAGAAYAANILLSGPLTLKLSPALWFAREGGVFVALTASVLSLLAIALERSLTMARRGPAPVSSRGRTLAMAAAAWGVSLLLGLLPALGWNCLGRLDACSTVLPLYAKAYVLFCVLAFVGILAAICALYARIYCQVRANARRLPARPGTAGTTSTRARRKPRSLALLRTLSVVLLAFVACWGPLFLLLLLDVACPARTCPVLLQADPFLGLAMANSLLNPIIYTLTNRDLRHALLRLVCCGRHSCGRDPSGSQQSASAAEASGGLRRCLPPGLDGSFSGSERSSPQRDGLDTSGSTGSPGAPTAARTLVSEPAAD

EC50 [1] [nM] | EC50 [2] [nM] | Ratio EC50 (Homo sapiens) | Structure (SMILES) | ED50 (Mus musculus [3]) [mg/kg] | further results
7.9 | > 30000 | > 3800 | CC1=C(CN2CC(C(=O)O)C2)CCc2cc(OCC3Cc4ccccc4C3)ccc21 | > 1 | –
– | – | 1700 | CC1=C(CN2CC(C(=O)O)C2)CCc2cc(OCCCc3ccccc3)ccc21 | 0.4 | –
19 | > 30000 | > 1600 | CC1=C(CN2CC(C(=O)O)C2)CCc2cc(OCC3CCc4ccccc4C3)ccc21 (configuration not stated) | – | –
1.7 | 5500 | > 3200 | CC1=C(CN2CC(C(=O)O)C2)CCc2cc(OCCC3CCc4ccccc43)ccc21 (configuration not stated) | > 1 | –
97 | > 30000 | > 310 | CC1=C(CN2CC(C(=O)O)C2)CCc2cc(OCCC3CCCc4ccccc43)ccc21 (configuration not stated) | – | –
54 | > 10000 | > 190 | CC1=C(CN2CC(C(=O)O)C2)CCc2cc(OCc3ccc4ccccc4c3)ccc21 | – | –
1.4 | > 30000 | > 21000 | COc1cc(C)ccc1COc1ccc2c(c1)CCC(CN1CC(C(=O)O)C1)=C2C | > 0.1 | –

Second part, the molecule before the results:

Structure (SMILES) | EC50 [1] [nM] | EC50 [2] [nM] | Ratio EC50 (Homo sapiens) | ED50 (Mus musculus [3]) [mg/kg] | further results
COc1cc(CC(C)(C)O)ccc1COc1ccc2c(c1)CCC(CN1CC(C(=O)O)C1)=C2C | 6.6 | > 30000 | > 4500 | 0.16 | –
CC1=C(CN2CC(C(=O)O)C2)CCc2cc(OCc3ccc(CC(C)C)cc3F)ccc21 | 2.6 | > 30000 | > 12000 | 0.073 | –
CC1=C(CN2CC(C(=O)O)C2)CCc2cc(OCc3ccc(CC(C)C)cc3C)ccc21 | 13 | > 30000 | > 2300 | 0.23 | –
COc1cc(CC(C)C)ccc1COc1ccc2c(c1)CCC(CN1CC(C(=O)O)C1)=C2C | 1 | 9300 | 9300 | 0.0092 | ED50 (Mus musculus [4]): 0.04 mg/kg
CCCCc1ccc(COc2ccc3c(c2)CCC(CN2CC(C(=O)O)C2)=C3C)c(OC)c1 | 3.5 | > 30000 | > 8600 | 0.09 | ED50 (Mus musculus [4]): 0.18 mg/kg
CCCc1ccc(COc2ccc3c(c2C)CCC(CN2CC(C(=O)O)C2)=C3C)c(OC)c1 | 1.2 | > 30000 | > 25000 | 0.032 | EC50 [5]: 0.072 nM; EC50 [6]: 0.98 nM; ED50 (Mus musculus [4]): 0.072 mg/kg
CC1=C(CN2CC(C(=O)O)C2)CCc2cc(OCc3ccc(CC(C)C)cc3Cl)ccc21 | 4.5 | > 30000 | > 6700 | 0.19 | –
CCCc1ccc(COc2ccc3c(c2)CCC(CN2CC(C(=O)O)C2)=C3C)c(OC)n1 | 0.58 | 6800 | 12000 | 0.011 | –
CCc1ccc(COc2ccc3c(c2)CCC(CN2CC(C(=O)O)C2)=C3C)c(OC)c1 | 0.58 | > 30000 | > 52000 | 0.026 | ED50 (Mus musculus [4]): 0.3 mg/kg
CCCc1ccc(COc2ccc3c(c2C)CCC(CN2CC(C(=O)O)C2)=C3C)c(OC)n1 | 1.2 | > 30000 | > 25000 | 0.017 | EC50 [5]: 0.19 nM; EC50 [6]: 0.92 nM; ED50 (Mus musculus [4]): 0.048 mg/kg
CCCc1cc(OC)c(COc2ccc3c(c2)CCC(CN2CC(C(=O)O)C2)=C3C)cn1 | 57 | > 30000 | > 530 | > 0.1 | –
CCCc1ccc(COc2cc3c(cc2C)C(C)=C(CN2CC(C(=O)O)C2)CC3)c(OC)c1 | 540 | > 30000 | > 56 | – | –
[3H]C(C1=C(C)c2ccc(OCc3ccc(CCC)cc3OC)cc2CC1)N1CC(C(=O)O)C1 (configuration not stated) | – | – | – | – | fraction unbound at 10 min [7]: 0.027 to 0.029; fraction unbound at 10 min [8]: 0.023 to 0.028; remaining at 2 h [9]: 93.3%; remaining at 2 h [10]: 92.6%; remaining at 2 h [11]: 94.1%; remaining at 2 h [12]: 95.2%; fraction unbound at 10 min [13]: 0.029 to 0.038; fraction unbound at 10 min [14]: 0.018 to 0.023; fraction unbound at 10 min [15]: 0.029 to 0.032
COc1cc(COc2ccc3c(c2)CCC(CN2CC(C(=O)O)C2)=C3C)ccc1CC(C)C | 3 | 4000 | 1300 | 0.034 | –
CC1=C(CN2CC(C(=O)O)C2)CCc2cc(OCc3ccc(CC(C)C)cc3)ccc21 | 5 | > 30000 | > 6000 | 0.39 | Emax at 3 s, 30 µM [16]: < 50%
